This is an account of results in ChEMBL document CHEMBL1759927, “Design, synthesis and X-ray crystallographic study of NAmPRTase inhibitors as anti-cancer agents” (Eur J Med Chem, 2011).

Where only a bound is given, the exact number is not on record here.

In assay [1] the test system is MCF7. Briefly: Antitumor activity against human MCF7 cells after 6 days by SRB assay. It counts as functional. Details: concentration or dose not given beside the values. In short, it runs like this: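 MCF7 breast cancer cells were grown in RPMI 1640 with 10% FBS and antibiotic-antimycotic at 37 °C under 5% CO2. They were seeded at 50,000 cells/mL and exposed to inhibitor for six days. Cells were fixed with ice-cold TCA for 1 h, stained with SRB for 30 min at RT, washed with 1% acetic acid and solubilized in 10 mM Tris. A515 was read. […].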

Assay [2] concerns SNU-638. Briefly: Cytotoxicity against human SNU638 cells after 6 days by SRB assay. It counts as functional, cell-based. The note with it: SNU-638, 144 h. An outline of the steps: (§1)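 Cells were plated at 50,000 cells/mL in a humidified 5% CO2 atmosphere at 37 °C and incubated with inhibitors for six days. They were then fixed 1 h in cold TCA, stained 30 min at RT with SRB, washed with 1% acetic acid and solubilized in 10 mM Tris before reading at 515 nm. Means of four duplicate samples were expressed relative to solvent control, with IC50 from nonlinear regression.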

Assay [3] concerns K562. Briefly: Cytotoxicity against human K562 cells after 6 days by SRB assay. Particulars: K562, 144 h. It is filed as functional, cell-based. In short, it runs like this:
as §1

In assay [4] the test system is A549. The assay can be described thus: Cytotoxicity against human A549 cells after 6 days by SRB assay. It is filed as functional, cell-based. Particulars: A549, 144 h. An outline of the steps:
as §1

Assay [5] deals with HCT-116. Briefly: Cytotoxicity against human HCT116 cells after 6 days by SRB assay. It counts as functional, cell-based. Particulars: HCT-116, 144 h. An outline of the steps:
as §1

The subject of assay [6] is MCF7. Briefly: Antitumor activity against human MCF7 cells at 10 uM after 6 days by SRB assay. It is filed as functional, cell-based. The note with it: MCF7, 144 h. An outline of the steps: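 MCF7 cells were cultured in RPMI 1640 with 10% FBS at 37 °C and 5% CO2, plated at 50,000 cells/mL, and given a fixed 10 µM compound for six days. Viability was read by SRB staining after TCA fixation, Tris solubilization and absorbance at 515 nm. […], as means of three experiments with standard deviations.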

In assay [7] the test system is HT-1080. The assay can be described thus: Cytotoxicity against human HT1080 cells after 6 days by SRB assay. It counts as functional, cell-based. Particulars: HT-1080, 144 h. An outline of the steps: as §1
Assay [8] has as its target Nicotinamide phosphoribosyltransferase (Homo sapiens, UniProt P43490). Briefly: Inhibition of human NAmPRTase by HPLC analysis.

Sequence of Nicotinamide phosphoribosyltransferase (P43490 whole entry): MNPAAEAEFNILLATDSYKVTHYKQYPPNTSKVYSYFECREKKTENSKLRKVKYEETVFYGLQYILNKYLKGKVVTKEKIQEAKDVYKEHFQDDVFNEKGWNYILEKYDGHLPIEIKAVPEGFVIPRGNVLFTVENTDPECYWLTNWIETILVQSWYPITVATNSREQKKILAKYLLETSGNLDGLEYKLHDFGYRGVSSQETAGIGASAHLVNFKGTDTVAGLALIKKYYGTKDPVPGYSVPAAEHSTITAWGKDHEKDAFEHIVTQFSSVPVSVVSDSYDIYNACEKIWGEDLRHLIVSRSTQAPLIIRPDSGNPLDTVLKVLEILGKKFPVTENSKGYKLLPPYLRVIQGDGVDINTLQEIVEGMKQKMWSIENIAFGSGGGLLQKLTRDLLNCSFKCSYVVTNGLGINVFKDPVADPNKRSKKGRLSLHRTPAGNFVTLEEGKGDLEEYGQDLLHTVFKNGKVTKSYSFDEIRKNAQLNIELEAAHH

Consider `O=C(/C=C/c1c[nH]cn1)NCCCCC1CCN(C(=O)c2ccccc2)CC1`, for which the “Cell survival (% of control)” value in assay [1] was found to be 102.9%.

Consider `O=C(/C=C/c1cnn(CCC(CO)CO)c1)NCCCCC1CCN(C(=O)c2ccccc2)CC1`, for which the “Cell survival (% of control)” value in assay [1] is recorded as 106.6%.

In the case of `O=C(/C=C/c1c[nH]c2ccccc12)NCCCCC1CCN(C(=O)c2ccccc2)CC1`, the “Cell survival (% of control)” value in assay [1] was found to be 103.3%.

As for `O=C(/C=C/c1cncnc1)NCCCCC1CCN(C(=O)c2ccccc2)CC1`, the “Cell survival (% of control)” value in assay [1] is 86.8%.

Turning to `O=C(/C=C/c1cn[nH]c1)NCCCCC1CCN(C(=O)c2ccccc2)CC1`, in assay [1], the “Cell survival (% of control)” value is 101.7%.

For `O=C(/C=C/c1cccc([N+](=O)[O-])c1)NCCCCC1CCN(C(=O)c2ccccc2)CC1`, the “Cell survival (% of control)” value in assay [1] stood at 103.1%.

Consider `Nc1cccc(/C=C/C(=O)NCCCCC2CCN(C(=O)c3ccccc3)CC2)c1`, for which the “Cell survival (% of control)” value in assay [1] was found to be 103.9%.

On to `O=C(/C=C/c1cccnc1)NCCCCC1CCN(C(=O)c2ccccc2)CC1` [DAPORINAD], for which the IC50 in assay [2] is below 160 nM; in assay [3] it was above 20000 nM; in assay [4], below 160 nM; in assay [5] it was below 160 nM; in assay [6], 680 nM; in assay [7], below 160 nM. For the same molecule, the “Cell survival (% of control)” value in assay [1] is 5.6%.

With `O=C(/C=C/c1cn(CCC(CO)CO)cn1)NCCCCC1CCN(C(=O)c2ccccc2)CC1`, the “Cell survival (% of control)” value in assay [1] came to 104.3%.

For the molecule `O=C(/C=C/c1cn(CCC(CO)CO)c2ccccc12)NCCCCC1CCN(C(=O)c2ccccc2)CC1`, the “Cell survival (% of control)” value in assay [1] worked out at 104.9%.

Consider `O=C(/C=C/c1ccccc1[N+](=O)[O-])NCCCCC1CCN(C(=O)c2ccccc2)CC1`, for which the “Cell survival (% of control)” value in assay [1] was determined as 102.7%.

With `O=C(/C=C/c1cccn1CCC(CO)CO)NCCCCC1CCN(C(=O)c2ccccc2)CC1`, the “Cell survival (% of control)” value in assay [1] was found to be 105%.

As for `O=C(/C=C/c1ccc[nH]1)NCCCCC1CCN(C(=O)c2ccccc2)CC1`, the IC50 was 1700 nM in assay [2]; 1400 nM in assay [3]; 20300 nM in assay [8]; 4860 nM in assay [4]; 300 nM in assay [5]; 1290 nM in assay [6]. The molecule further showed an IC50 in assay [7] of 3200 nM. Besides, the “Cell survival (% of control)” value in assay [1] was found to be 4.5%.

As to `Nc1ncc(/C=C/C(=O)NCCCCC2CCN(C(=O)c3ccccc3)CC2)cn1`, the “Cell survival (% of control)” value in assay [1] amounted to 103.4%.

For `Cc1c2ccncc2c(C)c2c1[nH]c1ccccc12` [ELLIPTECINE], the IC50 in assay [2] was 1640 nM; in assay [3] it was 380 nM; in assay [4] it was 470 nM; in assay [5], 410 nM; in assay [7], 210 nM.

With `Nc1ccccc1/C=C/C(=O)NCCCCC1CCN(C(=O)c2ccccc2)CC1`, the “Cell survival (% of control)” value in assay [1] amounted to 106.3%.

For `Cn1cccc1/C=C/C(=O)NCCCCC1CCN(C(=O)c2ccccc2)CC1`, the “Cell survival (% of control)” value in assay [1] amounted to 103.6%.
